Hep lipid drop: hepatic lipid droplet formation modulation | AML12 mouse hepatocytes, oleate lipid droplets, BODIPY imaging | hit rate 0.4% among 240,000 | inhibition, % at 6.5 µM | AID 1656;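 active = lipid droplet intensity inhibited by at least 50%, with more than 500 cells counted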
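System: AML12 hepatocytes (mouse). Probe or stimulus: oleic acid at 100 µM to induce lipid droplet formation. Times: overnight treatment with compound plus oleate. Detection: Image-based BODIPY and DAPI two-channel analysis. Evaluation: percent inhibition of filter-corrected integrated lipid droplet intensity per well.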
697 NFkB inh: inhibitors of the PMA/ionomycin-induced NF-kB reporter in 697 B cells | 697 B-cell NF-kB luciferase reporter, 16 h | inhibition, % at 4 µM | hit rate 0.33% among 330,000; in the data active = inhibition above about 35%
H9c2 TAG inh: inhibitors of triacylglycerol accumulation; inhibition, % at 12.5 µM; H9c2 cells, Nile Red lipid (TAG) fluorescence; cells loaded with 200 µM oleic acid; hit rate 0.66% among 230,000;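 active = pattern-corrected inhibition of lipid staining of at least 50% with the nuclear-stain viability signal not falling by more than 50%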;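 also: 0% = DMSO wells and 100% = triacsin C control wells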
Jurkat NFkB inh: lowers PMA/ionomycin-induced NF-kB signal in Jurkat cells; PMA/ionomycin-induced NF-kB luciferase reporter, luminescence; inhibition, % at 4 µM; hit rate 0.53% among 330,000; AID 435003; in the data active = inhibition above about 50%
iPSC survival up: increases survival of single human iPS cells; survival enhancement, % at 20 µM; AID 602274; hit rate 0.044% among 360,000; hiPSC single-cell survival, ATPlite luminescence; 100% = ROCK inhibitor wells, 0% = DMSO; in the data active = survival enhancement above about 18%;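 also: cells exposed to compounds for 16 hours before the ATP read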
Gli-Sufu antag: Gli-Sufu pathway antagonism. hit rate 0.74% among 340,000. Sufu-KO-LIGHT fibroblasts, Gli luciferase reporter luminescence. AID 588413. inhibition, % at 5 µM;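 active = inhibition above about 55%, limit read from the data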;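 also: 0% = DMSO-treated cells and 100% = wells with medium but no cells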
Gli-Sufu confirm: confirmation of Gli-SUFU pathway antagonists; shares compounds with Gli-Sufu antag; Sufu-KO-LIGHT cells, Gli luciferase reporter, luminescence; inhibition, % at 5 µM; hit rate 40% among 2,500; AID 602428;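 active = mean inhibition at 5 µM reaching about 45%, limit read from the data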;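 also: plate controls were DMSO-treated cells for no effect and wells lacking cells for full effect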
Gli cytotox: cytotoxicity counter-screen for Gli-SUFU antagonists. Sufu-KO-LIGHT cells cytotoxicity, ATP luminescence. shares compounds with Gli-Sufu antag. AID 651994. cytotoxicity, % at 5 µM. hit rate 32% among 2,500;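 active = mean cytotoxicity at 5 µM above about 25%, limit read from the data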;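 also: cells exposed to compound overnight for roughly 16 to 18 hours; plate controls were DMSO wells with cells for no effect and medium without cells for full effect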
Wnt3a cs: counter-screen for Gli-SUFU antagonists: Wnt3a reporter inhibition | shares compounds with Gli-Sufu antag | Wnt-LIGHT cells, Wnt3a-driven luciferase reporter, luminescence | inhibition, % at 6.25 µM | hit rate 20% among 2,500;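 active = mean inhibition above about 25%, limit read from the data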
Active calls of the source: *; . = no result shown. Shown are actives, neighbours in structure and some others; about 1.8% of the full set was active somewhere.

SMILES	Hep lipid drop	697 NFkB inh	H9c2 TAG inh	Jurkat NFkB inh	iPSC survival up	Gli-Sufu antag	Gli-Sufu confirm	Gli cytotox	Wnt3a cs
CC(C)(C)[C@@H]1COC(=O)[C@@H](NC(=O)OCC2c3ccccc3-c3ccccc32)C/C=C\C[C@@H](CC(=O)NCCO)C(=O)N1	.	20	-19	0	0	27	.	.	.
CC(=O)C1C(=O)CC(C)(O)C(C(C)=O)C1c1ccccc1 (stereo not drawn)	-4	-3	-8	15	-2	0	.	.	.
COc1ccc(C(=O)N[C@H](C(=O)OCc2cc(=O)oc3cc(C)ccc23)C(C)C)cc1	-47	6	.	5	4	5	.	.	.
COc1cc(OC)c(OC)cc1CNC(=O)c1cccc(S(=O)(=O)N2CCc3ccccc3C2)c1	.	12	-15	45	0	66*	64*	36*	25*
CCCNC(=O)c1ccccc1NC(=O)c1ccc2c(=O)n3c(nc2c1)CCC3	.	-9	3	-6	0	96*	22	15	-1
O=C(N[C@@H]1C/C=C\C[C@@H](CC(=O)N(CCO)Cc2ccccc2)C(=O)NCCOC1=O)OCC1c2ccccc2-c2ccccc21	.	-2	-17	-14	2	52	48*	22	-30
CN1CCN(CCCNC(=O)CCCOc2cc(=O)n(C)c3ccccc23)CC1	.	30	14	4	1	6	.	.	.
O=C(Nc1ncc(Cc2cccc(Cl)c2)s1)c1cccs1	.	-118	-20	-40	8	-25	.	.	.
Cc1ccc(C2N(c3ccccc3)C(=S)N3CCCN23)cc1 (stereo not drawn)	12	-11	1	2	-1	99*	14	9	2
COc1cc(/C=N/N2CCN(C3c4ccccc4-c4ccccc43)CC2)ccc1O	4	4	0	-2	-2	7	.	.	.
CCCNc1ncnc2c1cnn2-c1ccc(OC)cc1	31	.	.	.	.	.	.	.	.
CCOC(=O)C(=O)NCC(c1cccs1)S(=O)(=O)c1ccc(Cl)cc1 (stereo not drawn)	-2	-8	.	-2	0	55	32	15	21
COCCNc1nc2c(c(=O)n(C)c(=O)n2C)n1Cc1cccc(C)c1	.	-16	-2	-2	1	61*	63*	25*	24
CC(=O)Nc1cccc(C(=O)/C=C/c2ccc(F)cc2)c1	21	15	.	-7	-5	-20	.	.	.
Cc1ccc(NC(=O)C2CCN(S(=O)(=O)c3ccc(N4CCCC4=O)cc3)CC2)cc1Cl	-51	6	.	24	0	81*	84*	41*	8
CCOC(=O)C1(CCCc2ccccc2)CCN(C(=O)C2CCCN(C(N)=O)C2)CC1 (stereo not drawn)	-27	0	.	-1	0	-4	.	.	.
CC1CCN(Cc2c(C(=O)N/N=C/c3ccccc3O)nnn2-c2nonc2N)CC1	-51	-13	.	36	0	52	62*	23	27*
Cc1ccccc1C1=NC(C(F)(F)F)(C(F)(F)F)c2c(n(C)c(=O)n(C)c2=O)N1	-5	8	.	14	2	6	.	.	.
O=C(N[C@H]1C/C=C\C[C@@H](CC(=O)N(CCO)Cc2ccccc2)C(=O)NC[C@H](c2ccccc2)OC1=O)OCC1c2ccccc2-c2ccccc21	.	1	10	11	-2	59*	59*	16	34*
Cc1n(Cc2ccccc2)c2ccccc2[n+]1Cc1ccccc1	-44	-12	-26	21	0	53	62*	33*	11
COc1ccc(C(=O)NNC(=S)NC(=O)c2ccc(OC)cc2)cc1	1	1	-4	-2	1	-11	.	.	.
O=C(CN1CCOCC1)NCc1cc([N+](=O)[O-])ccc1O	-1	-11	5	-1	0	55*	22	0	-3
CC1(C)CC2CC(C)(CN2c2ncnc3ccccc23)C1 (stereo not drawn)	-19	-43	.	26	1	53	40	4	21
O=C(NCCC1CCCCN1S(=O)(=O)c1ccccc1)C(=O)Nc1ccc(F)cc1 (stereo not drawn)	.	-12	6	9	0	-4	.	.	.
COc1ccc(/C=N/Nc2cc(C)nc3c(C)cccc23)cc1	6	-31	.	-46	-1	33	.	.	.
SMILES	Hep lipid drop	697 NFkB inh	H9c2 TAG inh	Jurkat NFkB inh	iPSC survival up	Gli-Sufu antag	Gli-Sufu confirm	Gli cytotox	Wnt3a cs
CCC1CCCCN1S(=O)(=O)c1ccc(NC(=O)c2ccncc2)cc1 (stereo not drawn)	-19	-32	-14	25	0	58*	37	41*	-11
CC(=O)Nc1ccc(NC(=O)CC(NC(=O)c2ccccc2)c2ccccc2)cc1 (stereo not drawn)	-15	6	.	-1	-1	5	.	.	.
CCCCn1c(N)c(-c2nc3ccccc3s2)c2c([N+](=O)[O-])nn(C)c(=O)c21	6	-18	.	-12	-3	35	.	.	.
CC(C)(C)[C@H]1COC(=O)[C@H](NC(=O)OCC2c3ccccc3-c3ccccc32)C/C=C\C[C@@H](CC(=O)N(CCO)Cc2ccccc2)C(=O)N1	.	-16	-6	-5	-3	58*	52*	14	-40
O=C(/C=C/c1ccc(OCc2ccccc2)c(OCc2ccccc2)c1)c1cccnc1	-17	-1	.	5	-3	53	25	15	-20
CCN(C(=O)c1cc2c(=O)[nH]c3ccc(C)cc3c2s1)c1ccc(OC)cc1	8	-8	0	-6	0	2	.	.	.
COc1cccc(S(=O)(=O)N(C)C[C@H]2Oc3cc(Br)ccc3S(=O)(=O)N([C@@H](C)CO)C[C@H]2C)c1	.	.	-25	.	-1	.	.	.	.
Cc1cc(C(=O)OCC(=O)NCc2ccco2)c(C)o1	-2	6	-7	2	0	-7	.	.	.
Cc1ccc(-c2cc3ncc(C#N)c(N)n3n2)cc1	1	-42	.	-43	-4	-38	.	.	.
CCOc1cccc(/C=N/NC(=O)c2cccnc2)c1O	-1	-32	.	6	0	59*	30	15	33*
CC1(C)CC(=O)C2=C(C1)OC(c1ccncc1)C(C#N)=C2N (stereo not drawn)	6	-9	5	-6	2	8	.	.	.
Cc1cccc(OCCn2cc(/C=N/NC(=O)c3ccncc3)c3ccccc32)c1	8	-10	.	4	0	96*	27	29*	-13
COC[C@@H]1CCCN1c1ccc2c(c1)O[C@@H](COCc1ccccc1)CN([C@H](C)c1ccccc1)S2(=O)=O	.	.	.	.	1	.	.	.	.
Cc1cc(C[n+]2cc(Cl)ccc2N)c2ncccc2c1	-1	-3	-1	23	0	48	.	.	.
CCC1(C)Cc2ccccc2-c2c1c(=O)n(Cc1ccccc1)c1nnnn21 (stereo not drawn)	-10	-34	.	-7	-1	75*	28	3	-1
CCC(C)N(C(=O)CSc1nc(C)c(C)c(C)c1C#N)C1CCS(=O)(=O)C1 (stereo not drawn)	.	7	6	-5	0	54	11	7	-23
